Rows were chosen to be rich in hits. Some 2.2% of all compounds tested hit in one or more screens of this group.
NadD block: NadD (S. aureus) enzyme inhibition | 0.78% of 360,000 active | purified NadD enzyme, colorimetric absorbance read-out | inhibition, % at 20 µM; in the data active means inhibition above about 26%
ASAP1 GAP inh: ASAP1 ArfGAP inhibition. Q9ULH1. ASAP1-stimulated ARF1 GTP hydrolysis, GDP FP detection. inhibition, % at 16.5 µM. 0.19% of 360,000 active. AID 624377; in the data active means inhibition above about 25%
Target sequence (Q9ULH1 325-724 limits assumed): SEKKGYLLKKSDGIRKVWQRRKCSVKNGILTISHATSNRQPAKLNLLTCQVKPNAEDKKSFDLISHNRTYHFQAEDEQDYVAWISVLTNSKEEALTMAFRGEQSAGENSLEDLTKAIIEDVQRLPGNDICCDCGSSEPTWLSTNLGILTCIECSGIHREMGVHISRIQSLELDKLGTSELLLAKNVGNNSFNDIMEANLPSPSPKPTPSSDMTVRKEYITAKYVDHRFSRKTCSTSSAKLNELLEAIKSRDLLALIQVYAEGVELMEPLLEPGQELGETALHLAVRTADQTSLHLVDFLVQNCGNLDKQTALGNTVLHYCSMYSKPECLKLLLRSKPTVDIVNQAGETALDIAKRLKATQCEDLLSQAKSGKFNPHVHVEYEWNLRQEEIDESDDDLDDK
rCAG binder: molecules binding r(CAG) RNA repeats; r(CAG) RNA repeat, TO-PRO-1 dye displacement fluorescence; 1.3% of 370,000 active; inhibition, % at 3 µM; AID 651821;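 active means inhibition above the plate cutoff, the mean of all test compounds on that plate plus 3 SD, cut at about 35% in these data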;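 further: higher means more dye released from RNA so lower well fluorescence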
ARFGAP1 inhibitor: rat ARFGAP1 inhibition; Q62848; Arfgap1-stimulated ARF1 GTP hydrolysis, GDP FP detection; inhibition, % at 16.5 µM; 0.26% of 360,000 active; AID 651572;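 active means inhibition above a per-plate limit, mean inhibition of low control wells plus 3 SD, cut at about 25% in these data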
Target sequence (Q62848 1-136 limits assumed): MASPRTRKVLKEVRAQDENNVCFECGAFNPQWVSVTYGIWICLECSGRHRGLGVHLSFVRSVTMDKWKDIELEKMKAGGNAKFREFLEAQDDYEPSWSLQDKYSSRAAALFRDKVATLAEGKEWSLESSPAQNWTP
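material = rat Arfgap1 catalytic domain, aa 1-136 | also added = human ARF1(Δ1-17)-GTP substrate | compound dosing = one concentration, 16.5 µM, DMSO 1.26% | times = GTP hydrolysis reaction 2 h at 25 °C | measured by = FP, GDP Alexa 633 tracer displaced from anti-GDP antibody, 620/688 nm | evaluation = percent inhibition of Arfgap1-stimulated GTP hydrolysis | replication = single well per compound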
ASAP1 GAP conf: confirmation of human ASAP1 inhibitors | ASAP1-stimulated Arf1 GTPase, GDP fluorescence polarization | 37% of 620 active | shares compounds with ASAP1 GAP inh | inhibition, % at 16.5 µM;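 active means mean inhibition over triplicates exceeds the hit threshold derived for the earlier primary screening run, cut at about 25% in these data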
ARFGAP1 inh conf: confirmation of rat ARFGAP1 inhibitors | ARFGAP1-stimulated ARF1 GTP hydrolysis, GDP tracer FP | AID 651608 | 30% of 890 active | inhibition, % at 16.5 µM | shares compounds with ARFGAP1 inhibitor;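 active means average inhibition over triplicates above the hit cutoff set in the earlier primary screen, cut at about 25% in these data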
rCAG bind conf: r(CAG) RNA repeat binding, confirmation. inhibition, % at 3 µM. TO-PRO-1 dye displacement fluorescence. AID 652065. 70% of 4,300 active. shares compounds with rCAG binder;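 active means inhibition above a per-plate cutoff, the mean inhibition of sample wells plus 3 SD, cut at about 35% in these data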;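 further: loss of TO-PRO-1 fluorescence as compound displaces dye from 1x1 AA loop RNA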
DNA CAG counter: DNA CAG dye complex inhibition counter-screen. shares compounds with rCAG binder. d(CAG) DNA oligo TO-PRO-1 dye displacement, fluorescence. inhibition, % at 3 µM. 94% of 4,300 active;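 active means inhibition above its plate's cutoff, the mean test-well inhibition plus 3 SD, cut at about 4.8% in these data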;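 further: hits displace the dye from DNA and so lower well fluorescence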
Of the large screens only hits and unclear results are named; the others gave an inactive call (follow-up assays come after a bar, where shown).

COc1ccc(C(SCC(NC(=O)OCc2ccccc2)C(=O)O)c2ccc(OC)cc2)cc1 (stereo unspecified)	rCAG binder 52.9 | rCAG bind conf 52.5 | DNA CAG counter 14.2
Cc1ccccc1N1C(=O)NC(=O)/C(=C/c2ccc(N3CCOCC3)o2)C1=O	none
CCOC(=O)[C@]12Cc3ccc4ccccc4c3[C@H]1N(Cc1ccccc1)C(=O)c1ccccc12	none
CCC(C)n1c(O)c(C=NCCN2CCOCC2)c(=O)[nH]c1=S (stereo unspecified)	none
NCCc1ccc(O)cc1	ARFGAP1 inhibitor 29.5 | ARFGAP1 inh conf inactive
CCOC(=O)[C@]12Cc3cc(Cl)ccc3[C@H]1N(C1CCCCC1)C(=O)c1ccccc12	none (no result: ASAP1 GAP inh, rCAG binder, ARFGAP1 inhibitor)
O=Cc1cn(Cc2ccc(F)cc2)c2ccccc12	ASAP1 GAP inh 25.0 | ASAP1 GAP conf inactive
CCCCn1c(=O)c(C=Nc2ccc(Cl)cc2)c(O)n(Cc2ccco2)c1=O	none
CC(C)n1c(=O)c(C=Nc2ccc(S(N)(=O)=O)cc2)c(O)n(Cc2ccco2)c1=O	rCAG binder 34.6 | rCAG bind conf inactive | DNA CAG counter 9.8
CCOC(=O)[C@]12Cc3ccccc3[C@H]1N(CCC(=O)OC)C(=O)c1cc(OC)ccc12	none
COc1ccc2nc(-c3ccc(CN4CCC(n5c(=O)[nH]c6cc(Cl)ccc65)CC4)cc3)c(-c3ccccc3)nc2c1	none (no result: NadD block)
COCCNC(=O)c1ccc(N2CC3CC(C2)c2cccc(=O)n2C3)c([N+](=O)[O-])c1 (stereo unspecified)	ARFGAP1 inhibitor 35.3 | ARFGAP1 inh conf inactive
COC(=O)C1C(c2ccc(I)cc2)CC2CCC1N2C (stereo unspecified)	ASAP1 GAP inh 25.5 (no result: NadD block) | ASAP1 GAP conf inactive
C=CCn1c(O)c(/C(CC)=N/NC(=S)Nc2ccccc2)c(=O)[nH]c1=O	none
O=C(CCc1ccccc1)N1Cc2cc(N3CCCCC3)ccc2-n2nncc2C1	ARFGAP1 inhibitor 25.3 | ARFGAP1 inh conf inactive
COC(=O)[C@H]1C[C@@]2(C)c3ccccc3N[C@H]2N1	none (no result: NadD block, ASAP1 GAP inh, ARFGAP1 inhibitor)
O=C(N/N=C/c1c(O)n(Cc2ccco2)c(=O)[nH]c1=O)c1ccccc1O	rCAG binder 57.8 | rCAG bind conf 66.0 | DNA CAG counter 26.5
O=C(O)c1ccccc1-c1ccc(C=C2C(=O)N(c3ccccc3)C(=S)N(c3ccccc3)C2=O)o1	rCAG binder 57.0 | rCAG bind conf 61.1 | DNA CAG counter 25.8
CC1CC(C)CN(C(=O)COC(=O)c2cn(C)c3ccccc23)C1 (stereo unspecified)	ARFGAP1 inhibitor 42.1 | ARFGAP1 inh conf 49.4
COc1ccccc1Oc1c(C)oc2cc(OC(=O)N(C)C)ccc2c1=O	ARFGAP1 inhibitor 26.6 | ARFGAP1 inh conf inactive
Cc1ccc(Cn2cc(C=O)c3ccccc32)cc1	none
CCCCCN1C(=O)c2cc(OC)ccc2[C@@]2(C(=O)OCC)Cc3cc(Cl)ccc3[C@@H]12	none
CCc1c(C(=O)NN2C(=O)C3C4CCC(O4)C3C2=O)csc1C (stereo unspecified)	ASAP1 GAP inh 25.8 | ASAP1 GAP conf inactive
CCCOc1ccc(C(C)=O)cc1Cc1c(O)[nH]c(=S)[nH]c1=O	ARFGAP1 inhibitor 25.5 | ARFGAP1 inh conf inactive
CCC(C)NC(=O)c1c(N)n(CCCOC)c2nc3ccccc3nc12 (stereo unspecified)	ASAP1 GAP inh 27.2 | ASAP1 GAP conf inactive
Cc1cccc(N2C(=O)/C(=C/c3ccc(N4CCN(C)CC4)o3)C(=O)NC2=S)c1C	rCAG binder 49.4 | rCAG bind conf 54.6 | DNA CAG counter 25.7
COC(=O)[C@@]1(O)c2c(oc3cccc(O)c3c2=O)C=C[C@H]1O	none (no result: NadD block, ASAP1 GAP inh, ARFGAP1 inhibitor)
Cc1cccc(C)c1-n1nnnc1C(C1CC1)N1CCC2(CC1)C(=O)NCN2c1ccccc1 (stereo unspecified)	none
COCCCn1c(N)c(C(=O)Nc2sc3c(c2C(=O)OC)CCCC3)c2nc3ccccc3nc21	ASAP1 GAP inh 29.1, ARFGAP1 inhibitor 27.3 | ASAP1 GAP conf inactive | ARFGAP1 inh conf inactive
CCOC(=O)[C@]12Cc3cc(OC)ccc3[C@H]1N(C(C)C)C(=O)c1cc(OC)ccc12	none
CCOc1ccc(C(C)=O)cc1Cc1c(O)[nH]c(=S)[nH]c1=O	none
O=C(CCc1ccccc1)N1Cc2cc(N3CCOCC3)ccc2-n2nncc2C1	none
O=C(N/N=C/c1c(O)n(C2CCCCC2)c(=S)[nH]c1=O)c1ccccc1O	rCAG binder 45.2 | rCAG bind conf 90.3 | DNA CAG counter 66.7
COc1cccc(CN2CCCCC2c2cccnc2)c1 (stereo unspecified)	ARFGAP1 inhibitor 25.1 | ARFGAP1 inh conf inactive
CCCCn1nnnc1C(c1cccs1)N1CCC2(CC1)C(=O)NCN2c1ccccc1 (stereo unspecified)	none
COc1ccc(CN2CCCCC2c2cccnc2)cc1C (stereo unspecified)	none
CC(=O)OC1C(O)C2=C3C4(C)C1C(C)(C)C(=O)CC4C3(O)C(OC(C)=O)C1(CC1C)C2=O (stereo unspecified)	none
O=C1C=C(N2CC2)c2ccccc2C1=O	ASAP1 GAP inh 30.6 | ASAP1 GAP conf inactive
CC1(C)C(=O)CCC2C1=CCC1C2CCC2(C)C(O)CCC12 (stereo unspecified)	none
CC(C)c1ccc(-n2c(O)c(/C=N/NC(=O)c3ccccc3O)c(=O)[nH]c2=S)cc1	rCAG binder 81.5 | rCAG bind conf 78.1 | DNA CAG counter 42.5
COc1ccc(Oc2c(C)oc3cc(OC(=O)N(C)C)ccc3c2=O)cc1	none
CCc1ccccc1N1C(=O)/C(=C/c2ccc(N3CCN(C)CC3)o2)C(=O)NC1=S	rCAG binder 49.8 | rCAG bind conf 48.4 | DNA CAG counter 24.1
CC[N+](C)(CC)CCCCOc1ccc2c(c1)C(=O)c1cc(OCCCC[N+](C)(CC)CC)ccc1-2	ARFGAP1 inhibitor 25.6 | ARFGAP1 inh conf inactive
CCC(C)n1c(O)c(/C=N/N2CCOCC2)c(=O)[nH]c1=S (stereo unspecified)	rCAG binder 36.3 | rCAG bind conf inactive | DNA CAG counter inactive
C=CCn1c(O)c(/C(C)=N/NC(=S)Nc2ccccc2)c(=O)[nH]c1=O	rCAG binder 37.3 | rCAG bind conf 44.2 | DNA CAG counter 13.2
O=S(=O)(c1ccc2ccccc2c1)N1Cc2cc(Br)ccc2-n2nncc2C1	none (no result: NadD block)
COC(=O)C1C(c2ccc(Cl)cc2)CC2CCC1N2C (stereo unspecified)	none (no result: NadD block)
